Series [1] concerns HCC4017. As to the kind of experiment: Cytotoxicity against human HCC4017 cells assessed as reduction in cell viability up to 100 uM after 24 hrs by calcein-AM dye based fluorescence assay. It counts as functional. The conditions noted are these: in the assay text read “up to 50 uM” for “up to 100 uM”. Put shortly:
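HCC4017 cells were seeded at 10 000 cells/well in triplicate, adhered overnight, and treated with a graded series of compounds for 24 h. Medium was replaced with PBS containing calcein AM (1 mM as printed) for 15 min at room temperature. Fluorescence emission was read at 520 nm.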

The test system of series [2] is HCC4017. As to the kind of experiment: Cytotoxicity against human HCC4017 cells assessed as reduction in cell viability at 1 uM after 24 hrs by MTS assay. In kind it is functional, cell-based. Put shortly:
(§1)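 HCC4017 cells (RPMI, 5% FBS) and HBEC-3KT normal lung cells (KSFM with recombinant human EGF and bovine pituitary extract) were plated at 10 000 cells/well in triplicate and left to adhere overnight. They were exposed to 1 or 20 μM compound for 24 h. MTS reagent was then added for 2 h and absorbance read at 490 nm. Viability is % of untreated control wells.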

A short description of series [3]: Cytotoxicity against human HBEC3-KT cells assessed as reduction in cell viability at 1 uM after 24 hrs by MTS assay. In kind it is cell-based. The method in brief:
as §1
In general terms: Formazan colour is commonly taken as a measure of viable cells.

A short description of series [4]: Cytotoxicity against human HBEC3-KT cells assessed as reduction in cell viability at 20 uM after 24 hrs by MTS assay. In kind it is cell-based. The method in brief:
as §1

Series [5] deals with HCC4017. In words: Cytotoxicity against human HCC4017 cells assessed as reduction in cell viability at 20 uM after 24 hrs by MTS assay. In kind it is functional, cell-based. Put shortly: as §1

The source made the active and inactive calls. No cut-off for these calls is given here. Starred links: 1 amine or outer side, 2 acyl side, 3 side chain; linkers in the order of their positions; H or OH if unused. Positions of bridges follow the written chain, without caps; N, C: chain ends. Non-standard residues stand in square brackets, D forms with d. Residues, ends and D or L forms follow the SMILES beside them. Chains are numbered I, II in the order given. Gly(N-piperonyl) = O=C(O)CNCc1ccc2c(c1)OCO2; X5 = O=C(CN(c1ccc2c(c1)OCCO2)[*:1])[*:2]; N(4-MeOBn)Gly = COc1ccc(CNCC(=O)O)cc1; X11 = Nc1ccc(CN(CC(=O)[*:2])[*:1])cc1; X3 = CC(c1ccccc1)N(CC(=O)[*:2])[*:1]; X9 = O=C(CN(CCOc1ccccc1)[*:1])[*:2]; X8 = O=C(CN(CC1CCNCC1)[*:1])[*:2]; Nrpe = C[C@@H](NCC(=O)O)c1ccccc1; X10 = CCC(C)CN(CC(=O)[*:2])[*:1]; X7 = O=C(CN(c1nccs1)[*:1])[*:2]; X6 = CCC(C)N(CC(=O)[*:2])[*:1]; NAllylGly = C=CCNCC(=O)O; Nlys = NCCCCNCC(=O)O; Nme = COCCNCC(=O)O; Sar = CNCC(=O)O

Regarding `C=CCNCC(=O)N(CCOC)CC(=O)N(CC=C)CC(=O)N(CCOC)CC(=O)N(CC=C)CC(=O)NCC(=O)NC(CCCCN)C(=O)NC(CCSC)C(=O)NCCCCC(NC(=O)C(CCSC)NC(=O)C(CCCCN)NC(=O)CNC(=O)CN(CC=C)C(=O)CN(CCOC)C(=O)CN(CC=C)C(=O)CN(CCOC)C(=O)CNCC=C)C(N)=O` (centres undefined) (I: H-[NAllylGly][Nme][NAllylGly][Nme][NAllylGly]GKMK-NH2 / II: H-[NAllylGly][Nme][NAllylGly][Nme][NAllylGly]GKM; amide I:9-II:C; configuration not given here), the outcome in series [1] and in series [2] was inactive. Moreover, the Activity result in series [3] and in series [4] was “Non-Toxic” throughout.

Turning to `COc1ccc(CN(CC(=O)N(CC(=O)N[C@@H](CCCCN)C(=O)N[C@H](CCCCN)C(=O)N[C@@H](CCSC)C(=O)NCCCC[C@H](NC(=O)[C@H](CCSC)NC(=O)[C@@H](CCCCN)NC(=O)[C@H](CCCCN)NC(=O)CN(C(=O)CN(Cc2ccc(OC)cc2)C(=O)CN(C(=O)CN(Cc2ccc3c(c2)OCO3)C(=O)CN[C@H](C)c2ccccc2)[C@H](C)c2ccccc2)c2ccc3c(c2)OCCO3)C(N)=O)c2ccc3c(c2)OCCO3)C(=O)CN(C(=O)CN(Cc2ccc3c(c2)OCO3)C(=O)CN[C@H](C)c2ccccc2)[C@H](C)c2ccccc2)cc1` (I: H-[Nrpe][Gly(N-piperonyl)][Nrpe][N(4-MeOBn)Gly][X5]K[dK]MK-NH2 / II: H-[Nrpe][Gly(N-piperonyl)][Nrpe][N(4-MeOBn)Gly][X5]K[dK]M; amide I:9-II:C), the outcome in series [5] was Active. In addition, the result in series [2] was inactive. For the same molecule, the Activity result in series [3] and in series [4] was “Non-Toxic” each time.

As for `COc1ccc(CN(CC(=O)N(CCCCN)CC(=O)NC(CCCCN)C(=O)NC(CCCCN)C(=O)NCCCCC(NC(=O)C(CCCCN)NC(=O)C(CCCCN)NC(=O)CN(CCCCN)C(=O)CN(Cc2ccc(OC)cc2)C(=O)CN(C(=O)CN(Cc2ccc3c(c2)OCO3)C(=O)CNC(C)c2ccccc2)C(C)c2ccccc2)C(N)=O)C(=O)CN(C(=O)CN(Cc2ccc3c(c2)OCO3)C(=O)CNC(C)c2ccccc2)C(C)c2ccccc2)cc1` (centres undefined) (I: H-[X3][Gly(N-piperonyl)][X3][N(4-MeOBn)Gly][Nlys]KKK-NH2 / II: H-[X3][Gly(N-piperonyl)][X3][N(4-MeOBn)Gly][Nlys]KK; amide I:8-II:C; configuration not given here), the outcome in series [5] and in series [1] was Active.

Consider `COCCN(CC(=O)NC(CCCCN)C(=O)NC(CCCCN)C(=O)NC(CCSC)C(=O)NCCCCC(NC(=O)C(CCSC)NC(=O)C(CCCCN)NC(=O)C(CCCCN)NC(=O)CN(CCOC)C(=O)CN(Cc1ccc(OC)cc1)C(=O)CN(C(=O)CN(Cc1ccc2c(c1)OCO2)C(=O)CNC(C)c1ccccc1)C(C)c1ccccc1)C(N)=O)C(=O)CN(Cc1ccc(OC)cc1)C(=O)CN(C(=O)CN(Cc1ccc2c(c1)OCO2)C(=O)CNC(C)c1ccccc1)C(C)c1ccccc1` (centres undefined) (I: H-[X3][Gly(N-piperonyl)][X3][N(4-MeOBn)Gly][Nme]KKMK-NH2 / II: H-[X3][Gly(N-piperonyl)][X3][N(4-MeOBn)Gly][Nme]KKM; amide I:9-II:C; configuration not given here), for which, in series [5], the result was Active.

As to `COc1ccc(CN(CC(=O)N(C)CC(=O)NC(CCCCN)C(=O)NC(CCCCN)C(=O)NC(CCSC)C(=O)NCCCCC(NC(=O)C(CCSC)NC(=O)C(CCCCN)NC(=O)C(CCCCN)NC(=O)CN(C)C(=O)CN(Cc2ccc(OC)cc2)C(=O)CN(C(=O)CN(Cc2ccc3c(c2)OCO3)C(=O)CNC(C)c2ccccc2)C(C)c2ccccc2)C(N)=O)C(=O)CN(C(=O)CN(Cc2ccc3c(c2)OCO3)C(=O)CNC(C)c2ccccc2)C(C)c2ccccc2)cc1` (centres undefined) (I: H-[X3][Gly(N-piperonyl)][X3][N(4-MeOBn)Gly][Sar]KKMK-NH2 / II: H-[X3][Gly(N-piperonyl)][X3][N(4-MeOBn)Gly][Sar]KKM; amide I:9-II:C; configuration not given here), in series [5], the result was Active.

Take `COc1ccc(CN(CC(=O)N(CC(=O)NC(CCCCN)C(=O)NC(CCCCN)C(=O)NC(CCSC)C(=O)NCCCCC(NC(=O)C(CCSC)NC(=O)C(CCCCN)NC(=O)C(CCCCN)NC(=O)CN(C(=O)CN(Cc2ccc(OC)cc2)C(=O)CN(C(=O)CN(Cc2ccc3c(c2)OCO3)C(=O)CNC(C)c2ccccc2)C(C)c2ccccc2)C(C)c2ccccc2)C(N)=O)C(C)c2ccccc2)C(=O)CN(C(=O)CN(Cc2ccc3c(c2)OCO3)C(=O)CNC(C)c2ccccc2)C(C)c2ccccc2)cc1` (centres undefined) (I: H-[X3][Gly(N-piperonyl)][X3][N(4-MeOBn)Gly][X3]KKMK-NH2 / II: H-[X3][Gly(N-piperonyl)][X3][N(4-MeOBn)Gly][X3]KKM; amide I:9-II:C; configuration not given here): the result in series [5] was Active.

As to `CCC(C)N(CC(=O)NC(CCCCN)C(=O)NC(CCCCN)C(=O)NC(CCSC)C(=O)NCCCCC(NC(=O)C(CCSC)NC(=O)C(CCCCN)NC(=O)C(CCCCN)NC(=O)CN(C(=O)CN(Cc1ccc(OC)cc1)C(=O)CN(C(=O)CN(Cc1ccc2c(c1)OCO2)C(=O)CNC(C)c1ccccc1)C(C)c1ccccc1)C(C)CC)C(N)=O)C(=O)CN(Cc1ccc(OC)cc1)C(=O)CN(C(=O)CN(Cc1ccc2c(c1)OCO2)C(=O)CNC(C)c1ccccc1)C(C)c1ccccc1` (centres undefined) (I: H-[X3][Gly(N-piperonyl)][X3][N(4-MeOBn)Gly][X6]KKMK-NH2 / II: H-[X3][Gly(N-piperonyl)][X3][N(4-MeOBn)Gly][X6]KKM; amide I:9-II:C; configuration not given here), the result in series [5] was Active.

For `COc1ccc(CN(CC(=O)N(CC(=O)NC(CCCCN)C(=O)NC(CCCCN)C(=O)NC(CCSC)C(=O)NCCCCC(NC(=O)C(CCSC)NC(=O)C(CCCCN)NC(=O)C(CCCCN)NC(=O)CN(C(=O)CN(Cc2ccc(OC)cc2)C(=O)CN(C(=O)CN(Cc2ccc3c(c2)OCO3)C(=O)CNC(C)c2ccccc2)C(C)c2ccccc2)c2nccs2)C(N)=O)c2nccs2)C(=O)CN(C(=O)CN(Cc2ccc3c(c2)OCO3)C(=O)CNC(C)c2ccccc2)C(C)c2ccccc2)cc1` (centres undefined) (I: H-[X3][Gly(N-piperonyl)][X3][N(4-MeOBn)Gly][X7]KKMK-NH2 / II: H-[X3][Gly(N-piperonyl)][X3][N(4-MeOBn)Gly][X7]KKM; amide I:9-II:C; configuration not given here), the result in series [5] was Active.

Consider `COc1ccc(CN(CC(=O)N(CC(=O)NC(CCCCN)C(=O)NC(CCCCN)C(=O)NC(CCSC)C(=O)NCCCCC(NC(=O)C(CCSC)NC(=O)C(CCCCN)NC(=O)C(CCCCN)NC(=O)CN(CC2CCNCC2)C(=O)CN(Cc2ccc(OC)cc2)C(=O)CN(C(=O)CN(Cc2ccc3c(c2)OCO3)C(=O)CNC(C)c2ccccc2)C(C)c2ccccc2)C(N)=O)CC2CCNCC2)C(=O)CN(C(=O)CN(Cc2ccc3c(c2)OCO3)C(=O)CNC(C)c2ccccc2)C(C)c2ccccc2)cc1` (centres undefined) (I: H-[X3][Gly(N-piperonyl)][X3][N(4-MeOBn)Gly][X8]KKMK-NH2 / II: H-[X3][Gly(N-piperonyl)][X3][N(4-MeOBn)Gly][X8]KKM; amide I:9-II:C; configuration not given here), for which the result in series [5] was Active.

Consider `COc1ccc(CN(CC(=O)N(CCOc2ccccc2)CC(=O)NC(CCCCN)C(=O)NC(CCCCN)C(=O)NC(CCSC)C(=O)NCCCCC(NC(=O)C(CCSC)NC(=O)C(CCCCN)NC(=O)C(CCCCN)NC(=O)CN(CCOc2ccccc2)C(=O)CN(Cc2ccc(OC)cc2)C(=O)CN(C(=O)CN(Cc2ccc3c(c2)OCO3)C(=O)CNC(C)c2ccccc2)C(C)c2ccccc2)C(N)=O)C(=O)CN(C(=O)CN(Cc2ccc3c(c2)OCO3)C(=O)CNC(C)c2ccccc2)C(C)c2ccccc2)cc1` (centres undefined) (I: H-[X3][Gly(N-piperonyl)][X3][N(4-MeOBn)Gly][X9]KKMK-NH2 / II: H-[X3][Gly(N-piperonyl)][X3][N(4-MeOBn)Gly][X9]KKM; amide I:9-II:C; configuration not given here), for which the outcome in series [5] was Active.

`CCC(C)CN(CC(=O)NC(CCCCN)C(=O)NC(CCCCN)C(=O)NC(CCSC)C(=O)NCCCCC(NC(=O)C(CCSC)NC(=O)C(CCCCN)NC(=O)C(CCCCN)NC(=O)CN(CC(C)CC)C(=O)CN(Cc1ccc(OC)cc1)C(=O)CN(C(=O)CN(Cc1ccc2c(c1)OCO2)C(=O)CNC(C)c1ccccc1)C(C)c1ccccc1)C(N)=O)C(=O)CN(Cc1ccc(OC)cc1)C(=O)CN(C(=O)CN(Cc1ccc2c(c1)OCO2)C(=O)CNC(C)c1ccccc1)C(C)c1ccccc1` (centres undefined) (I: H-[X3][Gly(N-piperonyl)][X3][N(4-MeOBn)Gly][X10]KKMK-NH2 / II: H-[X3][Gly(N-piperonyl)][X3][N(4-MeOBn)Gly][X10]KKM; amide I:9-II:C; configuration not given here): the result in series [5] was Active.

On to `COc1ccc(CN(CC(=O)N(CC(=O)NC(CCCCN)C(=O)NC(CCCCN)C(=O)NC(CCSC)C(=O)NCCCCC(NC(=O)C(CCSC)NC(=O)C(CCCCN)NC(=O)C(CCCCN)NC(=O)CN(Cc2ccc(N)cc2)C(=O)CN(Cc2ccc(OC)cc2)C(=O)CN(C(=O)CN(Cc2ccc3c(c2)OCO3)C(=O)CNC(C)c2ccccc2)C(C)c2ccccc2)C(N)=O)Cc2ccc(N)cc2)C(=O)CN(C(=O)CN(Cc2ccc3c(c2)OCO3)C(=O)CNC(C)c2ccccc2)C(C)c2ccccc2)cc1` (centres undefined) (I: H-[X3][Gly(N-piperonyl)][X3][N(4-MeOBn)Gly][X11]KKMK-NH2 / II: H-[X3][Gly(N-piperonyl)][X3][N(4-MeOBn)Gly][X11]KKM; amide I:9-II:C; configuration not given here), for which the result in series [5] was Active.
